The structures appear in SMILES notation.

In data set [1] the target is T1, Diacylglycerol O-acyltransferase 1 (Homo sapiens, UniProt O75907).
T1 sequence (O75907 whole entry): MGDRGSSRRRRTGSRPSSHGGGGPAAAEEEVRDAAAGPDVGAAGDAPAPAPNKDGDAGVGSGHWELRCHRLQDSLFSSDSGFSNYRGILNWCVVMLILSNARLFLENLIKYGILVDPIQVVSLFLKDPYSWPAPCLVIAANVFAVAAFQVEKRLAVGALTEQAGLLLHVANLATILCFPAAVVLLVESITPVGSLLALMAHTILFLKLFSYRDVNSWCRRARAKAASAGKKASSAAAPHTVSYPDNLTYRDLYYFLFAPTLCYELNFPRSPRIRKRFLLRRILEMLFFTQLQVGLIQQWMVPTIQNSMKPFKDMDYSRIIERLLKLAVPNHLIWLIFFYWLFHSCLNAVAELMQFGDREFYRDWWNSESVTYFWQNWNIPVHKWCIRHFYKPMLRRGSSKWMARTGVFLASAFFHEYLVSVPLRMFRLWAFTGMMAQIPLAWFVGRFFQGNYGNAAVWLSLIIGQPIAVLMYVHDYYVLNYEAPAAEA
In words: Inhibition of human recombinant DGAT1 expressed in baculovirus infected Sf9 cells after 60 mins by scintillation counting method.

Data set [2] in a line: Permeability across human Caco2 cell membrane. Format: ADME, cell-based. The following applies: Caco-2, read-out: permeability. Background: Caco-2 monolayers are a common model of the intestinal barrier.
The nature of data set [3]: Metabolic stability in mouse hepatic microsomes assessed as compound metabolism after 20 mins. Format: ADME. The following applies: liver microsomes, read-out: Drug metabolism. Put shortly:
(§1)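 Compound was incubated for 20 min with human or mouse hepatic microsomal fraction. % liability is the disappearance of parent compound at the end of the incubation.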
Background: Liver microsomes are vesicles of endoplasmic reticulum, rich in cytochrome P450 enzymes.

Data set [4] in a line: Metabolic stability in human hepatic microsomes assessed as compound metabolism after 20 mins. Format: ADME. Particulars: liver microsomes, read-out: Drug metabolism. An outline of the steps:
as §1

The subject of a further data set is Mus musculus. In words: Antihyperlipidemic activity in C57BL/6J mouse assessed as inhibition of rise in plasma triglyceride level at 1 mg/kg, po administered 1 hr before lipid challenge. Format: functional. An outline of the steps: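 Fasted male C57Bl/6J mice (n = 10/group) were dosed orally at 1 mg/kg in 0.5% methylcellulose/1% DMSO (10 mL/kg), 1 h before a 100 µL corn oil or water bolus. Blood was taken by intracardiac puncture under isoflurane 1 h after the challenge, and plasma triglycerides were measured with a commercial kit. Inhibition of the TG rise was assessed against vehicle by one-way ANOVA with Dunnett test.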

Data set [5] is described as follows: Plasma concentration in C57BL/6J mouse at 1 mg/kg, po administered 1 hr before lipid challenge measured after 1 hr post dose. Format: ADME, organism-based. On the set-up: dose 1 mg/kg, route oral.

Turning to `CS(=O)(=O)c1nnc(NC(=O)c2ccc([C@H]3CC[C@H](CC(=O)O)CC3)cc2)s1`, the IC50 (usually the concentration that inhibits the measured activity by half) in data set [1] was above 10 µM.

With `O=C(O)C[C@H]1CC[C@H](c2ccc(C(=O)Nc3nnc(Cc4ccccc4)s3)cc2)CC1`, the Papp in data set [2] amounted to 11.2 ×10⁻⁶ cm/s. Also, the metabolised at 20 min in data set [3] came out at 5%; in data set [4] it was 0%. Besides, the inhibition in vivo (commonly the relative decrease from the control value, in per cent) at 1 mg/kg with Mus musculus amounted to 95%. In data set [5], this compound gave a concentration at 1 h of 79.1 ng/mL.

With `O=C(O)C[C@H]1CC[C@H](c2ccc(C(=O)Nc3nnc(Cc4cccc(F)c4)s3)cc2)CC1`, the Papp in data set [2] was 12 ×10⁻⁶ cm/s. The values for the metabolised at 20 min in data set [3] and in data set [4] were 10% and 1%, respectively. In addition, the inhibition in vivo at 1 mg/kg in the data set on Mus musculus was 107%.

For `O=C(O)C[C@H]1CC[C@H](c2ccc(C(=O)Nc3nnc(Cc4ccccc4F)s3)cc2)CC1`, the Papp in data set [2] is 7.5 ×10⁻⁶ cm/s. The metabolised at 20 min worked out at 4% in data set [3] and 0% in data set [4]. In addition, the inhibition in vivo at 1 mg/kg with Mus musculus came to 120%.

Take `O=C(O)C[C@H]1CC[C@H](c2ccc(C(=O)Nc3nnc(Cc4cccc(Cl)c4)s3)cc2)CC1`: the Papp in data set [2] is 8 ×10⁻⁶ cm/s. In addition, the results for the metabolised at 20 min in data set [3] and in data set [4] were 14% and 6%, respectively. Moreover, the inhibition in vivo at 1 mg/kg in the data set on Mus musculus was found to be 101%.

Consider `CC(C)[C@H](NC(=O)c1ccc(-c2ccc(Nc3nnc(Cc4ccccc4)s3)cc2)cc1)C(=O)O`, for which, in data set [2], the Papp is 0.04 ×10⁻⁶ cm/s.

Regarding `CN(C(=O)c1ccc([C@H]2CC[C@H](CC(=O)O)CC2)cc1)c1nnc(Cc2ccccc2)s1`, in data set [1], the half-maximal inhibitory concentration (IC50) was above 10 µM.

On to `O=C(O)CC1CCC(c2ccc(Nc3nnc(Cc4ccccc4)s3)cc2)CC1` (mixture of isomers), for which the IC50 in data set [1] was above 10 µM.
